Measured values as given in ChEMBL document CHEMBL3861997 (Bioorg Med Chem, 2016).
Blank lines part the entries; values can stand above or below the compound they belong to.

Columns and labels:
[1] = Anticoagulant activity in rabbit plasma assessed as increase in activated partial thromboplastin time; format: functional, Oryctolagus cuniculus
[2] = Anticoagulant activity in healthy human plasma assessed as increase in prothrombin time; format: functional
Outline: (§1)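 Concentration doubling clotting time (EC2x), human or rabbit plasma. Plasma from centrifugation at 2000 g, 10 min. Inhibitor stock in DMSO, serially diluted; clotting time measured in control plasma and plasma with five to seven inhibitor concentrations. PT run on temperature-controlled automated coagulation analyser with Thromborel-S reagent. Duplicate determinations at each concentration.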

[3] = biological target: Coagulation factor X (Homo sapiens, UniProt P00742); experiment: Inhibition of human coagulation factor 10a assessed as reduction in p-nitroaniline cleavage from pefachrome substrate preincubated for 10 mins followed by substrate addition measured after 20 mins
Coagulation factor X, sequence (P00742 41-179 limits assumed): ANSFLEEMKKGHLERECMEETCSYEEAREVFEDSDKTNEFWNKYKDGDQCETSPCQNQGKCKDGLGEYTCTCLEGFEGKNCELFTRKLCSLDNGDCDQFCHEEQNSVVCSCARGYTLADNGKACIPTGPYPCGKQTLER
Coagulation factor X, sequence (P00742 235-488 limits assumed): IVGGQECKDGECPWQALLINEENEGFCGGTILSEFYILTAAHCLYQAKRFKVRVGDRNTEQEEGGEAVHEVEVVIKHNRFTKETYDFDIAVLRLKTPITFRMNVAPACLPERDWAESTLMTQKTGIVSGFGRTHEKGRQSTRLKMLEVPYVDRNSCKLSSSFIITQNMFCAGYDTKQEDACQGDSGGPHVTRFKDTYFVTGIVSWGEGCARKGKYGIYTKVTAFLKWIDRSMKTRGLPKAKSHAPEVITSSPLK

[4] = Anticoagulant activity in healthy human plasma assessed as increase in activated partial thromboplastin time; format: functional
[5] = species: Rattus norvegicus; experiment: Antithrombotic activity in rat venous thrombus model assessed as inhibition of thrombus formation relative to control; format: functional
Outline: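 Rat venous stasis model: after 2 h the abdomen was reopened and the vena cava dissected longitudinally. Thrombus removed, held at 37 °C for 24 h, then dry weight measured.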

[6] = Anticoagulant activity in rabbit plasma assessed as increase in prothrombin time; format: functional, Oryctolagus cuniculus; outline: as §1

IC50 [3]: 150 nM
Structure (SMILES): COc1ccc(-n2nc(-c3nc[nH]n3)c3c2C(=O)N(c2ccc(N4CCCCC4=O)cc2)CC3)cc1
2aPTT [1]: 1.2 µM
2PT [2]: 0.5 µM
2aPTT [4]: 0.8 µM
inhibition (INH) [5]: 99%
2PT [6]: 0.7 µM

Structure (SMILES): COc1ccc(-n2nc(-c3n[nH]c(=O)n3-c3ccccc3C(F)(F)F)c3c2C(=O)N(c2ccc(N4CCCCC4=O)cc2)CC3)cc1
2aPTT [1]: 32.1 µM
2PT [2]: 16.8 µM
2aPTT [4]: 30.1 µM
2PT [6]: 17.9 µM

Structure (SMILES): COc1ccc(-n2nc(-c3nncn3CCN(C)C)c3c2C(=O)N(c2ccc(N4CCCCC4=O)cc2)CC3)cc1
2aPTT [1]: 8 µM
2PT [2]: 3.9 µM
2aPTT [4]: 7 µM
2PT [6]: 4.4 µM

Structure (SMILES): CCN(CC)CCCn1cnnc1-c1nn(-c2ccc(OC)cc2)c2c1CCN(c1ccc(N3CCCCC3=O)cc1)C2=O
2aPTT [1]: 11.1 µM
2PT [2]: 5 µM
2aPTT [4]: 10 µM
2PT [6]: 6.1 µM

Structure (SMILES): COc1ccc(-n2nc(-n3cccc3CN(C)C)c3c2C(=O)N(c2ccc(N4CCCCC4=O)cc2)CC3)cc1
2aPTT [1]: 3.2 µM
2PT [2]: 1.5 µM
2aPTT [4]: 3.5 µM
2PT [6]: 1.9 µM

Structure (SMILES): COc1ccc(-n2nc(-c3n[nH]c(=O)n3-c3ccc(OC)cc3)c3c2C(=O)N(c2ccc(N4CCCCC4=O)cc2)CC3)cc1
2aPTT [1]: 19.2 µM
2PT [2]: 14.8 µM
2aPTT [4]: 21.3 µM
2PT [6]: 9.2 µM

Structure (SMILES): O=C1CCCCN1c1ccc(N2CCc3c(-c4nc[nH]n4)nn(-c4ccc(OC(F)F)cc4)c3C2=O)cc1
2aPTT [1]: 7.8 µM
2PT [2]: 3.6 µM
2aPTT [4]: 6.6 µM
2PT [6]: 4 µM

Structure (SMILES): O=C1CCCCN1c1ccc(N2CCc3c(-c4nc[nH]n4)nn(-c4ccc(Cl)cc4)c3C2=O)cc1
2aPTT [1]: 9.9 µM
2PT [2]: 4.3 µM
2aPTT [4]: 8.4 µM
2PT [6]: 4.2 µM

Structure (SMILES): CCN(CC)Cc1cccn1-c1nn(-c2ccc(OC)cc2)c2c1CCN(c1ccc(N3CCCCC3=O)cc1)C2=O
2aPTT [1]: 3.9 µM
2PT [2]: 1.6 µM
2aPTT [4]: 3.7 µM
2PT [6]: 2.1 µM

IC50 [3]: 2400 nM
Structure (SMILES): COc1ccc(-n2nc(-n3cccc3CN3CCOCC3)c3c2C(=O)N(c2ccc(N4CCCCC4=O)cc2)CC3)cc1
2aPTT [1]: 3.9 µM
2PT [2]: 1.1 µM
2aPTT [4]: 2.4 µM
inhibition (INH) [5]: 57%
2PT [6]: 1.7 µM

Structure (SMILES): COc1ccc(-n2nc(-c3ncnn3C)c3c2CCN(c2ccc(N4CCCCC4=O)cc2)C3=O)cc1
2aPTT [1]: 15.1 µM
2PT [2]: 3.3 µM
2aPTT [4]: 10 µM
2PT [6]: 4.1 µM

Structure (SMILES): COc1ccc(-n2nc(-c3n[nH]c(C4CC4)n3)c3c2C(=O)N(c2ccc(N4CCCCC4=O)cc2)CC3)cc1
2aPTT [1]: 6 µM
2PT [2]: 3.5 µM
2aPTT [4]: 5.1 µM
2PT [6]: 4.9 µM

Structure (SMILES): COc1ccc(-n2nc(-c3n[nH]c(C)n3)c3c2C(=O)N(c2ccc(N4CCCCC4=O)cc2)CC3)cc1
2aPTT [1]: 3.2 µM
2PT [2]: 1.6 µM
2aPTT [4]: 3.7 µM
2PT [6]: 1.9 µM

Structure (SMILES): COc1ccc(-n2nc(-c3nncn3CCCN3CCOCC3)c3c2C(=O)N(c2ccc(N4CCCCC4=O)cc2)CC3)cc1
2aPTT [1]: 15 µM
2PT [2]: 5.5 µM
2aPTT [4]: 10.5 µM
2PT [6]: 7.5 µM

Structure (SMILES): O=C1CCCCN1c1ccc(N2CCc3c(-c4nc[nH]n4)nn(-c4ccc(F)cc4)c3C2=O)cc1
2aPTT [1]: 5.1 µM
2PT [2]: 1.8 µM
2aPTT [4]: 4.5 µM
2PT [6]: 2.8 µM

Structure (SMILES): COc1ccc(-n2nc(-c3n[nH]c(=O)n3-c3ccccc3)c3c2C(=O)N(c2ccc(N4CCCCC4=O)cc2)CC3)cc1
2aPTT [1]: 22.1 µM
2PT [2]: 12.9 µM
2aPTT [4]: 20.3 µM
2PT [6]: 13.3 µM

Structure (SMILES): O=C1CCCCN1c1ccc(N2CCc3c(-c4nc[nH]n4)nn(-c4ccc(Br)cc4)c3C2=O)cc1
2aPTT [1]: 10.2 µM
2PT [2]: 6.4 µM
2aPTT [4]: 11.3 µM
2PT [6]: 7.9 µM

Structure (SMILES): O=C1CCCCN1c1ccc(N2CCc3c(-c4nc[nH]n4)nn(-c4ccc(OC(F)(F)F)cc4)c3C2=O)cc1
2aPTT [1]: 12 µM
2PT [2]: 5.5 µM
2aPTT [4]: 10.5 µM
2PT [6]: 6.4 µM

IC50 [3]: 1990 nM
Structure (SMILES): COc1ccc(-n2nc(C(N)=O)c3c2C(=O)N(c2ccc(C4=NCCN4)cc2)CC3)cc1
2aPTT [1]: 1 µM
2PT [2]: 0.9 µM
2aPTT [4]: 0.9 µM
inhibition (INH) [5]: 66%
2PT [6]: 0.7 µM

Structure (SMILES): COc1ccc(-n2nc(-c3n[nH]c(C4CCCO4)n3)c3c2C(=O)N(c2ccc(N4CCCCC4=O)cc2)CC3)cc1 (configuration not stated)
2aPTT [1]: 7.9 µM
2PT [2]: 3.9 µM
2aPTT [4]: 6.3 µM
2PT [6]: 5 µM

IC50 [3]: 2400 nM
Structure (SMILES): COc1ccc(-n2nc(-c3ncn(C)n3)c3c2CCN(c2ccc(N4CCCCC4=O)cc2)C3=O)cc1
2aPTT [1]: 3 µM
2PT [2]: 0.8 µM
2aPTT [4]: 1.9 µM
inhibition (INH) [5]: 65%
2PT [6]: 0.9 µM

Structure (SMILES): COc1ccc(-n2nc(-c3nncn3CCCN(C)C)c3c2C(=O)N(c2ccc(N4CCCCC4=O)cc2)CC3)cc1
2aPTT [1]: 10.1 µM
2PT [2]: 4.5 µM
2aPTT [4]: 9 µM
2PT [6]: 5.7 µM

Structure (SMILES): COCc1nc(-c2nn(-c3ccc(OC)cc3)c3c2CCN(c2ccc(N4CCCCC4=O)cc2)C3=O)n[nH]1
2aPTT [1]: 6 µM
2PT [2]: 2.4 µM
2aPTT [4]: 4.1 µM
2PT [6]: 3 µM

IC50 [3]: 850 nM
Structure (SMILES): COc1ccc(-n2nc(-c3n[nH]c(C(C)(C)C)n3)c3c2C(=O)N(c2ccc(N4CCCCC4=O)cc2)CC3)cc1
2aPTT [1]: 4.1 µM
2PT [2]: 1 µM
2aPTT [4]: 2.3 µM
inhibition (INH) [5]: 70%
2PT [6]: 1.4 µM

IC50 [3]: 350 nM
Structure (SMILES): COc1ccc(-n2nc(C(N)=O)c3c2C(=O)N(c2ccc(C4=NCCCN4)cc2)CC3)cc1
2aPTT [1]: 2 µM
2PT [2]: 0.9 µM
2aPTT [4]: 1.1 µM
inhibition (INH) [5]: 82%
2PT [6]: 1.1 µM

Structure (SMILES): COc1ccc(-n2nc(C(N)=O)c3c2C(=O)N(c2ccc(N4CCCCC4=O)cc2)CC3)cc1 [APIXABAN]
2aPTT [1]: 1.4 µM
2PT [2]: 0.8 µM
2aPTT [4]: 0.9 µM
inhibition (INH) [5]: 96%
2PT [6]: 0.6 µM
